# Results: ChEMBL document CHEMBL2034841, “Synthesis and evaluation of (2-(4-methoxyphenyl)-4-quinolinyl)(2-piperidinyl)methanol (NSC23925) isomers to reverse multidrug resistance in cancer” (J Med Chem, 2012)
# The source made the active and inactive calls. No cut-off for these calls is given here.
# Tests used:
# [1] = target: T1, ATP-dependent translocase ABCB1 (Homo sapiens, UniProt P08183); experiment: Inhibition of MDR1-mediated drug resistance in human multidrug-resistant SKOV3TR cells at 1 uM assessed as potentiation of paclitaxel potency by incubated for 6 days by MTT assay; type: cell-based; conditions: 144 h
# T1 sequence (P08183 whole entry): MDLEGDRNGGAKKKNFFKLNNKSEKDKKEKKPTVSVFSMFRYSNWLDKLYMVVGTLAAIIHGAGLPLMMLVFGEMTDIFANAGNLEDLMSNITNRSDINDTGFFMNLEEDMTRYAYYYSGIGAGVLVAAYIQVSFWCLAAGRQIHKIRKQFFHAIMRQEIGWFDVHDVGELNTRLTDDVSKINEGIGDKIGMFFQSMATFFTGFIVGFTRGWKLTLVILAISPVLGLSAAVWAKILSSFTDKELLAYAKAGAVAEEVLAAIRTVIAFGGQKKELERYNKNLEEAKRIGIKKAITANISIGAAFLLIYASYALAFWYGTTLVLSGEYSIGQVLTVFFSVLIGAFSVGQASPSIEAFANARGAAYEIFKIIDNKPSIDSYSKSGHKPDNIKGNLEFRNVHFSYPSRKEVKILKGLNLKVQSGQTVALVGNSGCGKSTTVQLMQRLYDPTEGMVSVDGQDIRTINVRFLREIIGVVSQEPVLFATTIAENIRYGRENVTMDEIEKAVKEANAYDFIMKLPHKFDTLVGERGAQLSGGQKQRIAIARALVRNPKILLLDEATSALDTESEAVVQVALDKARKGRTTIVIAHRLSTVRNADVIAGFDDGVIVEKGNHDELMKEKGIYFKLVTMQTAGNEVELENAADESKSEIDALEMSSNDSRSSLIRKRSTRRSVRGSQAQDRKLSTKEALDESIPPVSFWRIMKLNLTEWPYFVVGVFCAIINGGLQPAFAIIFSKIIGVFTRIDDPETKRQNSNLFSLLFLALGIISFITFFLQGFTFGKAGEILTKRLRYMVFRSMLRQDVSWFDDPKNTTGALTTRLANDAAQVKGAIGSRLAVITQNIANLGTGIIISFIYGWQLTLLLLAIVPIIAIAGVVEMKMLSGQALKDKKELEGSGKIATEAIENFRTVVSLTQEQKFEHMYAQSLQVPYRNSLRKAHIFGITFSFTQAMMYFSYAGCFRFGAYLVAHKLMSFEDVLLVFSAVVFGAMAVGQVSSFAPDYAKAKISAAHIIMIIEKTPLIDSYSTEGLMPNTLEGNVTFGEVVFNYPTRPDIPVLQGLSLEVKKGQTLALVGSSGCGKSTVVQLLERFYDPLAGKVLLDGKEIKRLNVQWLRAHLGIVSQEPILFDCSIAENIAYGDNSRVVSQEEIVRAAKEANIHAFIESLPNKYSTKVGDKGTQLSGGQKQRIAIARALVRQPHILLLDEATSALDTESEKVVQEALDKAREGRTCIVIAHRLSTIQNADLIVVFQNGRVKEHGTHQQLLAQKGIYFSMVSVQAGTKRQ
# In short: (§1)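 SKOV-3_TR cells were seeded at 2000/well in RPMI 1640 complete medium with varying paclitaxel concentrations plus the test agent at a fixed 0.1, 0.5 or 1 μM for 6 days. Viability was read by MTT, and IC50 was taken from fitted dose–response curves in triplicate wells. Fold reversal = IC50 without agent ÷ IC50 with agent.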
# [2] = target: T1, ATP-dependent translocase ABCB1; experiment: Inhibition of MDR1-mediated drug resistance in human multidrug-resistant SKOV3TR cells at 0.5 uM assessed as potentiation of paclitaxel potency by incubated for 6 days by MTT assay; type: cell-based; conditions: 144 h; in short: as §1
# [3] = target: T1, ATP-dependent translocase ABCB1; experiment: Inhibition of MDR1-mediated drug resistance in human multidrug-resistant SKOV3TR cells at 0.1 uM assessed as potentiation of paclitaxel potency by incubated for 6 days by MTT assay; type: cell-based; conditions: 144 h; in short: as §1
# [4] = target: Multidrug resistance-associated protein 1 (Homo sapiens, UniProt P33527); experiment: Inhibition of MRP1-mediated drug resistance in human multidrug-resistant H-69AR cells; type: cell-based
# Multidrug resistance-associated protein 1, sequence (P33527 whole entry): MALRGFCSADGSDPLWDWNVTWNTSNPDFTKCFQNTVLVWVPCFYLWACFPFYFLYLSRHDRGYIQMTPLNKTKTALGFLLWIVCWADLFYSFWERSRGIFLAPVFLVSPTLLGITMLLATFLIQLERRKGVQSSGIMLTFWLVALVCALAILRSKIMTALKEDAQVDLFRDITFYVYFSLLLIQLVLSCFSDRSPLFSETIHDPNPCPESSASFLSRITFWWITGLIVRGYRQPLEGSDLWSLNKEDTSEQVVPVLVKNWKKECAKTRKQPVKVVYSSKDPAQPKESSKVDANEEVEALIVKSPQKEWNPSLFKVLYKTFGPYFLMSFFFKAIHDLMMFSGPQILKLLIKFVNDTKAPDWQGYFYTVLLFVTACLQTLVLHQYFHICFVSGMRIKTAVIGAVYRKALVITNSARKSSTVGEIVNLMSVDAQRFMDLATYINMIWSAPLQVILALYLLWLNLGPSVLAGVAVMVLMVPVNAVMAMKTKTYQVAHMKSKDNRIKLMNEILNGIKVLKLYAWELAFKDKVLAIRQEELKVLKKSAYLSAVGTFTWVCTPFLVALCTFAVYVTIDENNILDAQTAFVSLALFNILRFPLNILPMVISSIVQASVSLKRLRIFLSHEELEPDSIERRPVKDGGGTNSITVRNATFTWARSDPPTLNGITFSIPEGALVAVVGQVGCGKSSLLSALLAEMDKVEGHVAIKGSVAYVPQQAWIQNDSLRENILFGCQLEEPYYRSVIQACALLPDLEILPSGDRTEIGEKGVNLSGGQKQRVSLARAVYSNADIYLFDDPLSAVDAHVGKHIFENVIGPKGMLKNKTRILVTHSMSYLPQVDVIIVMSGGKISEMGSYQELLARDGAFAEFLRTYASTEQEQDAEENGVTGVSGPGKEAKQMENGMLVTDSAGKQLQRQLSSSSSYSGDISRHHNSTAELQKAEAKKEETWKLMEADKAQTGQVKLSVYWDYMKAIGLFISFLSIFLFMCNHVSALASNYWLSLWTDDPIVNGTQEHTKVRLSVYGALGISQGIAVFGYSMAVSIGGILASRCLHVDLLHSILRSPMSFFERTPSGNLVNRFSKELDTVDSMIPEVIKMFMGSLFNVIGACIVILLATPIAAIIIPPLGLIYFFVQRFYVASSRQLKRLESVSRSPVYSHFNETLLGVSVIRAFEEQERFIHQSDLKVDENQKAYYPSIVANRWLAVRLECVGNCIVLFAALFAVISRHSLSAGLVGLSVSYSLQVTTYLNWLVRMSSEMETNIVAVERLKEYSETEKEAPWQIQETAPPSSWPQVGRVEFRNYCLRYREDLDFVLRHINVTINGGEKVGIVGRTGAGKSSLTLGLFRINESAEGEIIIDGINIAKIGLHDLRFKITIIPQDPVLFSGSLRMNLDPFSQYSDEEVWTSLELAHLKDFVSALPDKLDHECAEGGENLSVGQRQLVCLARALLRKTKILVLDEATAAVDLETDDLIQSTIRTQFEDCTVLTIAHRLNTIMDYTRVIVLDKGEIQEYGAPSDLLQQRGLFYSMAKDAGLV
# In short: (§2)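 H-69AR (MRP1) or MCF-7/MX (BCRP) cells were plated in 96-well plates and treated with chemotherapy drugs plus the test agent as in the Pgp reversal assay: 2000 cells/well, 6 days, MTT read-out. IC50 values came from triplicate dose–response curves. Cells were grown in RPMI 1640 with 10% FBS at 37 °C, 5% CO2.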
# [5] = target: T1, ATP-dependent translocase ABCB1; experiment: Inhibition of MDR1 in human multidrug-resistant MCF7adr cells assessed as potentiation of doxorubicin-induced cell death at 1 uM incubated for 72 hrs by MTT assay
# [6] = target: T1, ATP-dependent translocase ABCB1; experiment: Inhibition of MDR1 in human multidrug-resistant SW480TR cells assessed as increase in calcein AM accumulation by fluorescence microscopy; type: cell-based
# In short: (§3)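 Vybrant calcein AM efflux assay. Resistant cells (5000/well) were cultured for 24 h, then treated in triplicate with a range of test-agent concentrations for 1 h, followed by calcein AM for 30 min. Intracellular calcein fluorescence was imaged by fluorescence microscopy, and accumulation was compared across doses.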
# [7] = system: SKOV-3TR (Homo sapiens); experiment: Potentiation of 20 mg/kg, ip paclitaxel antitumor potency in human multidrug-resistant SKOV-3TR cells xenografted in Crl:SHO-Prkdc'SCIDHr'hr nude mouse assessed as increase in tumor growth inhibition at 50 mg/kg, ip dosed twice weekly for two weeks starting two weeks post tumor cells implantation
# [8] = system: SKOV-3TR (Homo sapiens); experiment: Antitumor activity against human multidrug-resistant SKOV-3TR cells xenografted in Crl:SHO-Prkdc'SCIDHr'hr nude mouse assessed as tumor growth inhibition at 50 mg/kg, ip dosed twice weekly for two weeks starting two weeks post tumor cells implantation
# [9] = system: Mus musculus; experiment: Toxicity in human multidrug-resistant SKOV-3TR cells xenografted in Crl:SHO-Prkdc'SCIDHr'hr nude mouse assessed as effect on body weight at 50 mg/kg, ip dosed twice weekly for two weeks starting two weeks post tumor cells implantation; conditions: in vivo
# [10] = system: Mus musculus; experiment: Toxicity in human multidrug-resistant […] cells xenografted in Crl:SHO-Prkdc'SCIDHr'hr nude mouse assessed as mortality incidence at 50 mg/kg, ip dosed twice weekly for two weeks starting two weeks post tumor cells implantation; type: organism-based; set-up: dose 50 mg/kg, route intraperitoneal; conditions: in vivo
# In short: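 […] cells injected subcutaneously with matrigel on day one. Dosing began two weeks later: ip injection twice a week for two weeks, given alone (50 mg/kg) or with paclitaxel (20 mg/kg); saline-injected controls. Mice checked daily for health and tumor growth. Toxicity judged from animal weight and mortality.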
# [11] = target: T2, Broad substrate specificity ATP-binding cassette transporter ABCG2 (Homo sapiens, UniProt Q9UNQ0); experiment: Inhibition of BCRP-mediated drug resistance in human multidrug-resistant MCF7/MX cells; type: cell-based; in short: as §2
# T2 sequence (Q9UNQ0 whole entry): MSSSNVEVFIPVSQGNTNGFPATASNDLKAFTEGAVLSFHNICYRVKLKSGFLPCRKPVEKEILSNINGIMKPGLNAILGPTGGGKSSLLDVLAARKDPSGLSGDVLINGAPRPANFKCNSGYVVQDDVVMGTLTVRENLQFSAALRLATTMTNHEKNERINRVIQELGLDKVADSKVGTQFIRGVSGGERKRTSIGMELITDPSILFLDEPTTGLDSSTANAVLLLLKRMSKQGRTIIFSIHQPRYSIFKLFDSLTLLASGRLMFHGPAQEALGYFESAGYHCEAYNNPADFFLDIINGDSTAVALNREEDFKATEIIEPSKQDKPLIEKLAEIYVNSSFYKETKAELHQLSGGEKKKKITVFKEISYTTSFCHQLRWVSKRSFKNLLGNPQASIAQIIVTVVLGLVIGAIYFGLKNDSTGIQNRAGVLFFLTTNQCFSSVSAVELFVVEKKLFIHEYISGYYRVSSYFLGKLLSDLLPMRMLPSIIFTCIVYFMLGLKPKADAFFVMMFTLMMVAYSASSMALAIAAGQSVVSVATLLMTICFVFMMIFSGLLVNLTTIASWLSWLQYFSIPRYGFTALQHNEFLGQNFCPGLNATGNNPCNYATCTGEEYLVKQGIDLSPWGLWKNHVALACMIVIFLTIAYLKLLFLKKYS
# [12] = target: T1, ATP-dependent translocase ABCB1; experiment: Inhibition of MDR1 in human multidrug-resistant MCF7adr cells assessed as potentiation of doxorubicin-induced apoptosis at 1 uM incubated for 72 hrs by M30-apoptosense ELISA assay
# In short: (§4)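 MCF-7adr or SW480_TR cells were seeded at 8000/well for 24 h, then treated for 72 h with 0.5 μM doxorubicin, 1 μM test agent, or both. Cells were lysed with 10% NP-40, and apoptosis was quantified by M30-Apoptosense ELISA following kit instructions.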
# [13] = target: T1, ATP-dependent translocase ABCB1; experiment: Inhibition of MDR1 in human multidrug-resistant MCF7adr cells assessed as increase in calcein AM accumulation by fluorescence microscopy; in short: as §3
# [14] = target: T1, ATP-dependent translocase ABCB1; experiment: Inhibition of MDR1 in human multidrug-resistant MCF7adr cells assessed drug level causing maximal reversal of calcein AM accumulation deficit by fluorescence microscopy; in short: as §3
# [15] = target: T1, ATP-dependent translocase ABCB1; experiment: Inhibition of MDR1 in human multidrug-resistant SW480TR cells assessed drug level causing maximal reversal of calcein AM accumulation deficit by fluorescence microscopy; type: cell-based; in short: as §3
# [16] = target: T1, ATP-dependent translocase ABCB1; experiment: Inhibition of MDR1 in human multidrug-resistant SW480TR cells assessed drug level causing half maximal reversal of calcein AM accumulation deficit by fluorescence microscopy; type: cell-based; conditions: read-out: INH; in short: as §3
# [17] = target: T1, ATP-dependent translocase ABCB1; experiment: Inhibition of MDR1 in human multidrug-resistant SW480TR cells assessed as potentiation of doxorubicin-induced cell death at 1 uM incubated for 72 hrs by MTT assay; type: cell-based
# [18] = target: T1, ATP-dependent translocase ABCB1; experiment: Inhibition of MDR1 in human multidrug-resistant MCF7adr cells assessed drug level causing half maximal reversal of calcein AM accumulation deficit by fluorescence microscopy; conditions: read-out: INH; in short: as §3
# [19] = target: T1, ATP-dependent translocase ABCB1; experiment: Inhibition of MDR1 in human multidrug-resistant SW480TR cells assessed as potentiation of doxorubicin-induced apoptosis at 1 uM incubated for 72 hrs by M30-apoptosense ELISA assay; type: cell-based; in short: as §4
# [20] = system: SKOV-3TR (Homo sapiens); experiment: Antitumor activity against human multidrug-resistant SKOV-3TR cells xenografted in Crl:SHO-Prkdc'SCIDHr'hr nude mouse assessed as tumor growth inhibition at 20 mg/kg, ip dosed twice weekly for two weeks starting two weeks post tumor cells implantation
smiles,measurement,setting,value
COc1ccc(-c2cc([C@@H](O)[C@@H]3CCCCN3)c3ccccc3n2)cc1.Cl,inhibition (INH),[1],Not Active
same,inhibition (INH),[2],Not Active
same,inhibition (INH),[3],Not Active
COc1ccc(-c2cc([C@@H](O)[C@H]3CCCCN3)c3ccccc3n2)cc1.Cl,inhibition (INH),[1],Active
same,inhibition (INH),[2],Active
same,inhibition (INH),[3],Active
COc1ccc(-c2cc([C@H](O)[C@@H]3CCCCN3)c3ccccc3n2)cc1.Cl,inhibition (INH),[1],Active
same,inhibition (INH),[2],Active
same,inhibition (INH),[3],Active
COc1ccc(-c2cc([C@H](O)[C@H]3CCCCN3)c3ccccc3n2)cc1,inhibition (INH),[4],Not Active
same,inhibition (INH),[5],Active
same,inhibition (INH),[6],Dose-dependent effect
same,Activity,[7],Active
same,inhibition (INH),[1],Active
same,growth inhibition (GI),[8],inactive
same,Activity,[9],Non-toxic
same,Activity,[10],Non-toxic
same,inhibition (INH),[11],Not Active
same,inhibition (INH),[12],Active
same,inhibition (INH),[2],Active
same,inhibition (INH),[13],Dose-dependent effect
same,INH,[14],500 nM
same,INH,[15],500 nM
same,IC50,[16],100 nM
same,inhibition (INH),[17],Active
same,IC50,[18],100 nM
same,inhibition (INH),[19],Active
same,inhibition (INH),[3],Active
CC(=O)O[C@H]1C(=O)[C@@]2(C)[C@H]([C@H](OC(=O)c3ccccc3)[C@]3(O)C[C@H](OC(=O)[C@H](O)[C@@H](NC(=O)c4ccccc4)c4ccccc4)C(C)=C1C3(C)C)[C@]1(OC(C)=O)CO[C@@H]1C[C@@H]2O,growth inhibition (GI),[20],inactive
